As usually defined, the IC50 is the point on the concentration scale where inhibition reaches its midpoint. The low end stands for inhibition by little substance, the high end for a need for much substance. In general, Ki refers to a dissociation constant, usually derived from enzyme kinetics or from competition with a known ligand. Broadly, the Hill coefficient is the slope factor of the fitted curve. One may read the Km as the substrate concentration at which the rate is half of its maximum. In general, solubility refers to how much of the substance goes into solution per volume. High values mean a readily soluble substance, low ones a poorly soluble substance.

Results on 16 molecules are retold here after article PMC6648814 (ACS Omega, 2019).

For one data set, the target named is T1, hDfr (Homo sapiens, UniProt P00374).
T1 sequence (P00374 1-187): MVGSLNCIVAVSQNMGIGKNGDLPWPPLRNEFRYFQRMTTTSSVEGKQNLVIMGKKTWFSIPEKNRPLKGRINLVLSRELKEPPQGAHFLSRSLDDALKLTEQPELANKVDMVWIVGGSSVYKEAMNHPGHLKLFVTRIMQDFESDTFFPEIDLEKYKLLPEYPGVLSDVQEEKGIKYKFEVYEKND
The data set is described as follows: human Dfr inhibition, kinetic assay. It is filed as biochemical. Conditions: for inhibition of hDfr (in words): selectivity. In short, it runs like this: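 His6-tagged human Dfr, purified by nickel affinity (stepwise imidazole in 0.1 M potassium phosphate, pH 8.0), then gel filtration in 0.1 M potassium phosphate, pH 7.5. Protein quantified by Bio-Rad assay. Kinetic assay at pH 7. Test compound tested up to the highest concentration that absorbance and precipitation allowed. IC50 determined per earlier method, with Ki calculated from IC50.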

A further data set addresses T2, DfrB4 (Escherichia coli, UniProt Q8VNN1).
T2 sequence (Q8VNN1 1-78): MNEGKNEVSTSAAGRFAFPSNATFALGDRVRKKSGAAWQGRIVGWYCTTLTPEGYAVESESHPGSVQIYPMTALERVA
The data set is described as follows: DfrB4 inhibition, kinetic assay. It is filed as biochemical.

Data set [1] deals with T3, DfrB1 (Escherichia coli, UniProt P00383).
T3 sequence (P00383 1-78): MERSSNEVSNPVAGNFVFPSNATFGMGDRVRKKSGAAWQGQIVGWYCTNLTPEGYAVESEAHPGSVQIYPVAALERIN
The data set is described as follows: DfrB1 inhibition, spectrophotometric kinetic assay. It is filed as biochemical. Conditions: for IC50: DfrB1 IC50, pH 7; for Hill coefficient: DfrB1 inhibition, Hill plot; for fold change of DfrB1 Ki relative to 1: greater Ki / weaker than 1; for inhibition of DfrB1 (in words): at the highest concentration that could be assayed.

For a further data set, the target named is apo-DfrB1. Conditions: read-out: Kd1; binding on the apo-DfrB1; cited from earlier work.
Data set [2] deals with T3, DfrB1. Conditions: DfrB1 substrate KM; cited from earlier work.
The nature of data set [3]: Solubility limit in assay medium. It is filed as physicochemical. Conditions: 10% DMSO, aqueous with cosolvent or surfactant or cyclodextrin.
In the next data set the test system is E. coli expressing DfrB4. Conditions: highest TMP concentration dissolved in the medium, 600 μg/mL; cited from earlier work.

Regarding `O=C(O)c1ccc2[nH]c(-c3ccc(OCCC(O)COc4ccc(-c5nc6cc(C(=O)O)ccc6[nH]5)cc4)cc3)nc2c1` (stereo not shown) [Compound 3], at hDfr, the 50% inhibitory concentration (IC50) is greater than 500 µM and the “inhibition of hDfr (in words)” value was “no inhibition”. For the same molecule, the Ki on DfrB4 came to 3.9 ± 0.9 µM. On DfrB1 [1], the inhibitory constant (Ki) was 3.5 ± 1.7 µM and inhibition was half-maximal at 110 ± 10 µM (IC50).
For the molecule `O=C(O)c1ccc2nc(-c3ccc(OCCCOc4ccc(-c5nc6ccc(C(=O)O)cc6[nH]5)cc4Br)c(Br)c3)[nH]c2c1` [Compound 21], the results for the IC50 against hDfr and on DfrB1 [1] were greater than 400 µM and 60 ± 20 µM, respectively. Moreover, the inhibition constant (Ki) at DfrB1 [1] was 1.7 ± 0.6 µM.
As for `O=C(O)c1ccc2[nH]c(-c3ccc(OC/C=C/COc4ccc(-c5nc6cc(C(=O)O)ccc6[nH]5)cc4)cc3)nc2c1` [Compound 10], on hDfr, the IC50 was greater than 400 µM and the “inhibition of hDfr (in words)” value was “did not inhibit”. On DfrB1 [1], the Ki is 2.8 ± 0.8 µM and the half-maximal inhibitory concentration (IC50) stood at 90 ± 20 µM.
In turn, `O=C(O)c1ccc(OCCCCCCCCCCCCOc2ccc(C(=O)O)cc2)cc1` [Compound 15] gave a half-inhibitory concentration (IC50) on DfrB1 [1] greater than 250 µM.
As to `O=C(O)c1ccc2nc(-c3ccc(OCC(COc4ccc(-c5nc6ccc(C(=O)O)cc6[nH]5)cc4)(COc4ccc(-c5nc6ccc(C(=O)O)cc6[nH]5)cc4)COc4ccc(-c5nc6ccc(C(=O)O)cc6[nH]5)cc4)cc3)[nH]c2c1` [Compound 31], the Ki at DfrB4 amounted to 1.9 ± 0.5 µM. In addition, at DfrB1 [1], the Ki is 1.1 ± 0.3 µM, the “fold lower DfrB1 Ki than the best inhibitors” value is recorded as 2- to 12 fold and the Hill coefficient worked out at 1.1 ± 0.4.
As for `NC(=O)C1=CN([C@@H]2O[C@H](COP(=O)(O)OP(=O)(O)OC[C@H]3O[C@@H](n4cnc5c(N)ncnc54)[C@H](OP(=O)(O)O)[C@@H]3O)[C@@H](O)[C@H]2O)C=CC1` [NADPH], the Michaelis-Menten constant (Km) at DfrB4 (DfrB4 substrate KM) is 2.8 ± 0.6 µM; at DfrB1 [2], 1.6 ± 0.02 µM. In addition, on apo-DfrB1, the Kd is 2.5 µM.
As for `O=C(O)c1ccc2[nH]c(-c3ccc(OCc4ccc(COc5ccc(-c6nc7cc(C(=O)O)ccc7[nH]6)cc5)cc4)cc3)nc2c1` [Compound 11], at hDfr, the half-maximal inhibitory concentration (IC50) was greater than 100 µM and the “inhibition of hDfr (in words)” value is recorded as “did not inhibit”. The same molecule had a solubility in data set [3] of no more than 100 µM. The molecule also displayed a Ki at DfrB1 [1] of 6.1 µM.
For `O=C(O)c1ccc(OCCCCCCOc2ccc(C(=O)O)cc2)cc1` [Compound 12], the half-inhibitory concentration (IC50) at DfrB1 [1] is greater than 500 µM.
Molecule `O=C(O)c1ccc2[nH]c(-c3cccc(OCC(O)COc4cccc(-c5nc6cc(C(=O)O)ccc6[nH]5)c4)c3)nc2c1` [Compound 19] displayed an IC50 at hDfr greater than 500 µM. In addition, at DfrB1 [1], the affinity, expressed as Ki, was 12 ± 3 µM; half-maximal inhibition (IC50) required 400 ± 100 µM; the “fold change of DfrB1 Ki relative to 1” value came to 3 fold.
Turning to `Nc1nc(=O)c2c([nH]1)NCC(CNc1ccc(C(=O)N[C@@H](CCC(=O)O)C(=O)O)cc1)=N2` [DHF, dihydrofolate], the Kd on apo-DfrB1 is 120 µM.
On to `O=C(O)Cc1ccc(OCCCCCCOc2ccc(CC(=O)O)cc2)cc1` [Compound 16], for which, at DfrB1 [1], the IC50 is greater than 500 µM and the “inhibition of DfrB1 (in words)” value is “No inhibition was observed”.
As to `O=C(O)CCc1ccc(OCCCCOc2ccc(CCC(=O)O)cc2)cc1` [Compound 17], at DfrB1 [1], the IC50 is greater than 200 µM and the “inhibition of DfrB1 (in words)” value is “No inhibition was observed”.
With `O=C(O)c1ccc2nc(-c3ccc(OCCC(O)COc4ccc(-c5nc6ccc(C(=O)O)cc6[nH]5)cc4Br)c(Br)c3)[nH]c2c1` (stereo not shown) [Compound 20b], the results for the IC50 against hDfr and at DfrB1 [1] were greater than 400 µM and 80 ± 20 µM, respectively. Moreover, the Ki at DfrB4 was 3.7 ± 0.7 µM; on DfrB1 [1] it was 2.6 ± 0.7 µM.
For the molecule `O=C(O)c1ccc2[nH]c(-c3ccc(OCc4ccccc4COc4ccc(-c5nc6cc(C(=O)O)ccc6[nH]5)cc4)cc3)nc2c1` [Compound 33], at hDfr, the “inhibition of hDfr (in words)” value is recorded as “no inhibition”. Besides, the inhibition constant Ki at DfrB4 amounted to 11 ± 1.3 µM. Moreover, at DfrB1 [1], the Ki is 7.4 ± 2.7 µM, the Hill coefficient was determined as 1.1 ± 0.1 and the “fold change of DfrB1 Ki relative to 1” value was 2 fold. Further, the “mode of inhibition (Dixon plot)” value on DfrB1 [1] (varying NADPH, saturating DHF, with respect to NADPH binding) is listed as “competitive”.
Regarding `O=C(O)c1ccc2cc(-c3ccc(OCCCCCCCCOc4ccc(-c5ccc6cc(C(=O)O)ccc6c5)cc4)cc3)ccc2c1` [Compound 18], at DfrB1 [1], the IC50 was greater than 200 µM and the “inhibition of DfrB1 (in words)” value is given as “abolished inhibition”.
Turning to `COc1cc(Cc2cnc(N)nc2N)cc(OC)c1OC` [TMP, Trimethoprim, reference compound], the inhibition constant Ki at DfrB4 was determined as 550 µM; at DfrB1 [1], 600 µM. Further, in the data set on E. coli expressing DfrB4, the “TMP resistance conferred by DfrB4 expression” value is “complete resistance”.
